Data on one compound can be found in ChEMBL document CHEMBL3763092, “Design and synthesis of pyrrolobenzodiazepine-gallic hybrid agents as p53-dependent and -independent apoptogenic signaling in melanoma cells” (Eur J Med Chem, 2016).

For one assay, the system named is B16. In words: Antitumor activity against mouse B16 cells xenografted in ICR mouse assessed as decrease in tumor growth administered via interavenous. The format is functional, cell-based. In short, it runs like this: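 Female ICR mice, seven weeks old, inoculated s.c. in the footpad with 1 × 10^6 B16 cells in 20 µl PBS. Once tumors reached a mean diameter of 4-7 mm (day 0), mice were randomized into groups of three and dosed i.v. at 0, 2, 4 mg/kg. Two perpendicular tumor diameters and body weight were taken at least 3 times weekly. T/C% was calculated from relative tumor volume; body weight is expressed as % of day 0. Statistics by t-test.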

The test system of the next assay is MCF7. Put plainly: Cytotoxicity against human MCF7 cells expressing p53 wild type assessed as cell viability at 1 uM after 24 hrs by MTT assay. The settings on record: MCF7, 24 h, read-out: Activity. In kind it is functional. In short, it runs like this: (§1)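 Cells were exposed to compound at 1 µM for 24 h, then growth and viability were read by MTT assay. Media: A375 in DMEM; RPMI7951 and MCF-7 in MEM; A549 in RPMI1640; H1299 in DMEM-F12; all with 10% FCS and penicillin/streptomycin, at 37 °C and 5% CO2. Fibroblasts came from adult foreskin. DMSO stocks were 10 mM.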
(Tetrazolium dyes change colour on reduction, which living cells bring about.)

Assay [1] has as its system RPMI-7951. In words: Cytotoxicity against human RPMI7951 expressing p53 mutant cells assessed as colony formation at 0.5 uM after 10 days by SRB assay. The format is functional, cell-based. In short, it runs like this:
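Cells were seeded at 100 per well and treated from the second day. Medium containing 0.5 µM agent was renewed every 3 days. After 10 days of treatment, colonies were stained with SRB and photographed. Three independent experiments.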
(In SRB staining, fixed cells bind dye roughly in proportion to their protein.)

Assay [2] concerns A-375. Put plainly: Induction of apoptosis in human A375 cells expressing p53 wild type assessed as increase in bax mRNA level by RT- qPCR analysis. In kind it is functional, cell-based. As to conditions: TDE = time-dependent effect. In short, it runs like this:
(§2)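 Quantitative real-time PCR on A375 cells over a time course, measuring p53, bax and bcl-xl mRNA normalized to GAPDH mRNA.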
Background: Quantitative PCR measures a nucleic acid by following its amplification.

Assay [3] deals with A-375. Put plainly: Induction of apoptosis in human A375 cells expressing p53 wild type assessed as increase release of cytochrome c from mitochondria to cytosol at 0.5 uM after 24 hrs by immunofluorescence analysis. The format is functional, cell-based. In short, it runs like this: (§3)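 A375 cells on coverslips (1 × 10^4) were treated with 0.5 µM for 24 h. Cells were fixed in 4% formaldehyde for 5 min at 4 °C, permeabilized with 0.5% Triton X-100, and blocked with 5% BSA at 37 °C for 45 min. Primary antibodies were applied for 1 h at RT: mouse anti-p-ATR and anti-p-ATM 1:1000, anti-8-oxoguanine 1:250, COX IV and cytochrome c 1:1000. Secondary antibodies (rhodamine for 8-oxoguanine) followed for 30 min. DAPI counterstain.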

A short description of assay [4]: Cytotoxicity against human RPMI7951 cells expressing p53 mutant assessed as cell viability at 1 uM after 24 hrs by MTT assay. The format is functional. The settings on record: RPMI-7951, 24 h, read-out: Activity. In short, it runs like this:
as §1

In assay [5] the test system is A-375. Put plainly: Induction of DNA damage in human A375 cells expressing p53 wild type assessed as increase in ATR/ATM activation at 0.5 uM after 24 hrs by immuohistochemistry analysis. The format is functional, cell-based. In short, it runs like this: as §3
The subject of assay [6] is RPMI-7951. In words: Induction of apoptosis in human RPMI7951 cells expressing p53 mutant assessed as increased release of cathepsin D to cytosol at 0.5 uM by immunofluorescent staining analysis. In kind it is functional, cell-based. In short, it runs like this:
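RPMI7951 cells on coverslips (1 × 10^4) were treated with 0.5 µM for 24 h. Immunofluorescence steps: fixation in 4% formaldehyde, permeabilization with 0.5% Triton X-100, blocking with 5% BSA. Primary antibodies: rabbit anti-cathepsin D and mouse anti-LAMP-1 at 1:500, cytochrome c and COX IV at 1:1000, 1 h at RT. Secondary antibodies for 30 min. DAPI counterstain.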

Assay [7] relates to A-375. Put plainly: Induction of apoptosis in human A375 cells expressing p53 wild type assessed as increase in cleaved PARP levels at 0.5 uM after 24 hrs by western blot analysis. In kind it is functional, cell-based. In short, it runs like this:
(§4)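 A375 cells were exposed to 0.5 µM for 24 h, and lysates were immunoblotted with specific antibodies (p53, Cdc25c, p-Chk1, Bcl-xL, PARP, caspase-3). GAPDH served as loading control. Three independent experiments.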

The subject of assay [8] is A-375. Put plainly: Induction of reactive oxygen species generation in human A375 cells expressing p53 wild type assessed as increase in intracellular H2O2 level at 0.5 uM after 24 hrs by DCFH-DA staining based fluorescence analysis. In kind it is functional, cell-based. In short, it runs like this: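 A375 cells were treated with 0.5 µM for 0, 12 and 24 h and stained with DCFH-DA to detect intracellular H2O2.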

The next assay has as its system A549. In words: Cytotoxicity against human A549 cells assessed as cell viability at 1 uM after 24 hrs by MTT assay. In kind it is functional. As to conditions: A549, 24 h, read-out: Activity. In short, it runs like this: as §1
The test system of assay [9] is A-375. Put plainly: Cytotoxicity against human A375 cells expressing p53 wild type assessed as cell viability at 1 uM after 24 hrs by MTT assay. In kind it is functional. As to conditions: A-375, 24 h, read-out: Activity. In short, it runs like this: as §1
Assay [10] concerns A-375. In words: Induction of apoptosis in human A375 cells expressing p53 wild type assessed as decrease in mitochondrial membrane potential at 0.5 uM after 12 hrs by DiOC6 dye based flow cytometry. The format is functional, cell-based. In short, it runs like this:
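A375 cells were treated with 0.5 µM for 0, 12 and 24 h, labeled with DiOC6 and analyzed by flow cytometry. Three independent experiments.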

The test system of assay [11] is A-375. In words: Induction of apoptosis in human A375 cells expressing p53 wild type assessed as decrease in bcl-xl mRNA level by RT- qPCR analysis. The settings on record: TDE = time-dependent effect. In kind it is functional, cell-based. In short, it runs like this:
as §2

Assay [12] relates to A-375. In words: Induction of apoptosis in human A375 cells expressing p53 wild type assessed as increase in p53 mRNA level by RT- qPCR analysis. In kind it is functional, cell-based. The settings on record: TDE = time-dependent effect. In short, it runs like this: as §2
In assay [13] the test system is A-375. In words: Effect on cell cycle distribution in human A375 cells expressing p53 wild type assessed as number of cells at G2/M phase at 0.5 uM after 24 hrs by FACS analysis (reference value: 12.1 %). The format is functional.
Assay [14] can be described thus: Cytotoxicity against p53 knockout human H1299 cells assessed as cell viability at 1 uM after 24 hrs by MTT assay. In kind it is functional. As to conditions: NCI-H1299, 24 h, read-out: Activity. In short, it runs like this:
as §1

Assay [15] deals with A-375. Put plainly: Effect on cell cycle distribution in human A375 cells expressing p53 wild type assessed as number of cells at G0/G1 phase at 0.5 uM after 24 hrs by FACS analysis Rvb = 74.1 %). In kind it is functional.
Assay [16] has as its system A-375. In words: Induction of DNA lesion in human A375 cells expressing p53 wild type assessed as increase in 8-oxoguanine expression at 0.5 uM after 24 hrs by immunohistochemical analysis. In kind it is functional, cell-based. In short, it runs like this: as §3
In assay [17] the test system is RPMI-7951. In words: Induction of apoptosis in human RPMI7951 cells expressing p53 mutant assessed as decrease in lysosomal H+ concentration at 0.5 uM after 24 and 48 hrs by flow cytometric analysis. The format is functional, cell-based. In short, it runs like this: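 Cells were loaded with LysoTracker Green (75 nM) for 15 min at 37 °C before treatment with 0.5 µM for the indicated times. After washing, mean fluorescence was quantified by flow cytometry. For p53 knockdown, A375 cells (6 × 10^4/well, antibiotic-free DMEM) were transfected with 30 nM tp53 siRNA or non-target siRNA using Lipofectamine RNAiMAX and harvested at 24 h.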

The test system of assay [18] is A-375. In words: Induction of apoptosis in human A375 cells expressing p53 wild type assessed as decrease in Bcl-xl levels at 0.5 uM after 24 hrs by western blot analysis. The format is functional, cell-based. In short, it runs like this: as §4
Assay [19] deals with A-375. In words: Decrease in Cdc25c level in human A375 cells expressing p53 wild type at 0.5 uM after 24 hrs by western blot analysis. The format is functional, cell-based. In short, it runs like this: as §4

Active and inactive are the calls of the source. The rule behind the calls is not given here.

For `COc1cc2c(cc1OCCCCOc1cc(OC)c(OC)c(OC)c1)N=C[C@@H]1CCCN1C2=O`, the inhibition result in the assay on B16 was “Dose-dependent effect”. For the same compound, the viability at 1 µM was determined as 55.3% with MCF7; 62.3% in assay [4]; 77.9% in the assay with A549; 37.4% with A-375 [9]; 73% in assay [14]. In addition, the inhibition result in the assay with RPMI-7951 [1] and in the assay with A-375 [19] was “Active” throughout. Besides, the Activity result in the assay on A-375 [2] is “tde”; with A-375 [11] it was “tde”; with A-375 [12] it was “tde”; in the assay with A-375 [13], 4.8%; with A-375 [15] it was 32.6%. Besides, the outcome in the assay on A-375 [3], in the assay on A-375 [5], in the assay with RPMI-7951 [6], in the assay on A-375 [7], in the assay on A-375 [8] and with A-375 [10] was Active. In addition, the outcome in the assay with A-375 [16], with RPMI-7951 [17] and in the assay with A-375 [18] was Active.
